ChEMBL document CHEMBL4706499, “PTG-0861: A novel HDAC6-selective inhibitor as a therapeutic strategy in acute myeloid leukaemia” (Eur J Med Chem, 2020)

Columns and labels:
MV4-11 [1] = assay: Cytotoxicity against human MV4-11 cells measured after 72 hrs by spectrophotometer method; type: functional, cell-based; settings: MV4-11, 72 h
[2] = Cytotoxicity against human MRC9 cells measured after 72 hrs by spectrophotometer method; type: cell-based; settings: MRC9, 72 h
Histone deacetylase 3 = Histone deacetylase 3 (Homo sapiens, UniProt O15379); assay: Inhibition of recombinant full length human HDAC3 expressed in SF9 baculovirus using FAM- labelled acetylated peptide as substrate measured by Electrophoretic mobility shift assay
Histone deacetylase 2 = Histone deacetylase 2 (Homo sapiens, UniProt Q92769); assay: Inhibition of recombinant full length human HDAC2 expressed in SF9 baculovirus using FAM- labelled acetylated peptide as substrate measured by Electrophoretic mobility shift assay
Histone deacetylase 5 = Histone deacetylase 5 (Homo sapiens, UniProt Q9UQL6); assay: Inhibition of recombinant full length human HDAC5 expressed in SF9 baculovirus using FAM- labelled acetylated peptide as substrate measured by Electrophoretic mobility shift assay
Histone deacetylase 7 = biological target: T1, Histone deacetylase 7 (Homo sapiens, UniProt Q8WUI4); assay: Inhibition of recombinant full length human HDAC7 expressed in SF9 baculovirus using FAM- labelled acetylated peptide as substrate measured by Electrophoretic mobility shift assay
T1 sequence (Q8WUI4 whole entry): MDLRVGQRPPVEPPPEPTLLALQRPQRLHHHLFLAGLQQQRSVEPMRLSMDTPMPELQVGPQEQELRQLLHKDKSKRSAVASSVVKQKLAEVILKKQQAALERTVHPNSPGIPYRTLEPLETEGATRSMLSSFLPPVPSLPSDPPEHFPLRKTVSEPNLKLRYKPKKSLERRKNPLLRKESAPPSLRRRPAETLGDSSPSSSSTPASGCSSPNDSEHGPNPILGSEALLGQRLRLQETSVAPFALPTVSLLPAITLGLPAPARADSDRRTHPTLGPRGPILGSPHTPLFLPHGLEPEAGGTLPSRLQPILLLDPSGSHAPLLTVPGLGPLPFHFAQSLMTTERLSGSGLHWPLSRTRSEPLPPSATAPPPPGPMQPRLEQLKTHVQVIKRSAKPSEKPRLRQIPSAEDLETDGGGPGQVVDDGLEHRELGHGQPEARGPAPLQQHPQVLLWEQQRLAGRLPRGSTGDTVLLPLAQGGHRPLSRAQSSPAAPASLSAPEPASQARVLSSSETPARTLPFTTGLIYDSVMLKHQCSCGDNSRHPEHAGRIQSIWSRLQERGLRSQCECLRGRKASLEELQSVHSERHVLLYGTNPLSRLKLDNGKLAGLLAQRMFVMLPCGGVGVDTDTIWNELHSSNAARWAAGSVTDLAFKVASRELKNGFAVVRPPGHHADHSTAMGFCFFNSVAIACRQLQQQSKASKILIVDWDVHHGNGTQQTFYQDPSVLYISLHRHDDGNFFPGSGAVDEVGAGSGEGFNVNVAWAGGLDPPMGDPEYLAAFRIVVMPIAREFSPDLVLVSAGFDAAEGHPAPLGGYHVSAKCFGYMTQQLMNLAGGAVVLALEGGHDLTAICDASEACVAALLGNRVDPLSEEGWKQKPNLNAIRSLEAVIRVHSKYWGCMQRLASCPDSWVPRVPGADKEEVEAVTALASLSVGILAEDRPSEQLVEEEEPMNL

[3] = biological target: T2, Polyamine deacetylase HDAC10 (Homo sapiens, UniProt Q969S8); assay: Inhibition of recombinant full length human HDAC10 expressed in SF9 baculovirus using FAM- labelled acetylated peptide as substrate measured by Electrophoretic mobility shift assay
T2 sequence (Q969S8 whole entry): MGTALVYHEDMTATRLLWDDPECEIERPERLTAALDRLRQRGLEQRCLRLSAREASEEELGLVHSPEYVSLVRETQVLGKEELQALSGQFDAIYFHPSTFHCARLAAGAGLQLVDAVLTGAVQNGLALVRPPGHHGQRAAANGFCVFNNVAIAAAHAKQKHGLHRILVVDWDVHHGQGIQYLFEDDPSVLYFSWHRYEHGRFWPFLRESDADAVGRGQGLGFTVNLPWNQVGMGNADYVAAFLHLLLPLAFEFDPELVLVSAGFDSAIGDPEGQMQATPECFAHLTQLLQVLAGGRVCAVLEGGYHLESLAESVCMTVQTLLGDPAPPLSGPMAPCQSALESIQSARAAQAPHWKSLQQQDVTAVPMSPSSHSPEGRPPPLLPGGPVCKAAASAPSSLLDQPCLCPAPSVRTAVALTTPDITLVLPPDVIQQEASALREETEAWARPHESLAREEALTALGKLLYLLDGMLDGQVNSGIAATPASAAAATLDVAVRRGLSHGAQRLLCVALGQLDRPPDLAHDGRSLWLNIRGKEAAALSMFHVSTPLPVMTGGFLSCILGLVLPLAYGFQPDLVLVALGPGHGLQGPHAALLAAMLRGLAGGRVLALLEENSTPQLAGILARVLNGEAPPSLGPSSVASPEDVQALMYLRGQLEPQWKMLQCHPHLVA

MV4-11 [4] = assay: Induction of apoptosis in human MV4-11 cells assessed as viable cells at 4 microM measured after 18 hrs by Annexin V/Propidium iodide stain based Flow cytometry assay (reference value: 53.27%); type: functional; settings: read-out: Activity
MV4-11 [5] = assay: Induction of apoptosis in human MV4-11 cells assessed as early apoptotic cells at 1 microM measured after 18 hrs by Annexin V/Propidium iodide stain based Flow cytometry assay (reference value: 1.7%); type: functional
MV4-11 [6] = assay: Induction of apoptosis in human MV4-11 cells assessed as viable cells at 0.5 microM measured after 18 hrs by Annexin V/Propidium iodide stain based Flow cytometry assay (reference value: 53.27%); type: functional; settings: read-out: Activity
MV4-11 [7] = assay: Induction of apoptosis in human MV4-11 cells assessed as late apoptotic cells at 4 microM measured after 18 hrs by Annexin V/Propidium iodide stain based Flow cytometry assay (reference value: 4.91%); type: functional
HUVEC = assay: Cytotoxicity against human HUVEC cells measured after 72 hrs by spectrophotometer method; type: cell-based
[8] = Toxicity in CD-1 mouse assessed as changes in body weight at 20 mg/kg, po measured after 5 days; type: organism-based; settings: in vivo, 120 h, time 5 day
[9] = Glutathione reactivity at pH 7.4 assessed as compound remaining measured by LC-MS/MS method; type: physicochemical
[10] = Glutathione reactivity at pH 7.4 assessed as compound remaining measured after 60 mins by LC-MS/MS method; type: physicochemical; settings: glutathione solution, read-out: Stabilty
[11] = Apparent permeability across apical to basolateral side in human Caco2 cells measured after 2 hrs by LC-MS/MS method; type: ADME, cell-based; settings: Caco-2
Method in brief: (§1)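 Bidirectional Caco-2 permeability was measured as Papp in the apical-to-basolateral and basolateral-to-apical directions. The efflux ratio was calculated from the two directional Papp values.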

[12] = Apparent permeability across basolateral to apical side in human Caco2 cells measured after 2 hrs by LC-MS/MS method; type: ADME, cell-based; settings: Caco-2; method in brief: as §1
[13] = Efflux ratio of apparent permeability in human Caco2 cells measured after 2 hrs by LC-MS/MS method; type: ADME, cell-based; settings: Caco-2; method in brief: as §1
[14] = Half life in CD1 mouse at 20 mg/kg, ip measured after 24 hrs by LC/MS/MS method; type: ADME, organism-based; settings: in vivo
[15] = Toxicity in CD-1 mouse assessed as visible signs of toxicity at 20 mg/kg, po measured after 5 days; type: organism-based; settings: in vivo, 120 h, time 5 day

Sequence of Histone deacetylase 2 (Q92769 whole entry): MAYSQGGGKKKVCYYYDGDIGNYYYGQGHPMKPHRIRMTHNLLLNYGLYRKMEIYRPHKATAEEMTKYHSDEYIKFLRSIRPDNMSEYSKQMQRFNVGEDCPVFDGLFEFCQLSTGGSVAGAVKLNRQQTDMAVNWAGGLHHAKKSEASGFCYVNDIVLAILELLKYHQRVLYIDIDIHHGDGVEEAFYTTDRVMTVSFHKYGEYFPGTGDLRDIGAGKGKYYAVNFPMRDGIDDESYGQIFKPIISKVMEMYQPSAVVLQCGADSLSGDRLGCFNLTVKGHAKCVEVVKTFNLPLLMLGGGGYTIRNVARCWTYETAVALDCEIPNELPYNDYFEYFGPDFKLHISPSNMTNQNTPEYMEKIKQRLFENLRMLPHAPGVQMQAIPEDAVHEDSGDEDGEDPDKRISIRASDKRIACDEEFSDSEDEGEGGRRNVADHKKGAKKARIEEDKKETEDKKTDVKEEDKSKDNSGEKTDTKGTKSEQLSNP
Sequence of Histone deacetylase 5 (Q9UQL6 whole entry): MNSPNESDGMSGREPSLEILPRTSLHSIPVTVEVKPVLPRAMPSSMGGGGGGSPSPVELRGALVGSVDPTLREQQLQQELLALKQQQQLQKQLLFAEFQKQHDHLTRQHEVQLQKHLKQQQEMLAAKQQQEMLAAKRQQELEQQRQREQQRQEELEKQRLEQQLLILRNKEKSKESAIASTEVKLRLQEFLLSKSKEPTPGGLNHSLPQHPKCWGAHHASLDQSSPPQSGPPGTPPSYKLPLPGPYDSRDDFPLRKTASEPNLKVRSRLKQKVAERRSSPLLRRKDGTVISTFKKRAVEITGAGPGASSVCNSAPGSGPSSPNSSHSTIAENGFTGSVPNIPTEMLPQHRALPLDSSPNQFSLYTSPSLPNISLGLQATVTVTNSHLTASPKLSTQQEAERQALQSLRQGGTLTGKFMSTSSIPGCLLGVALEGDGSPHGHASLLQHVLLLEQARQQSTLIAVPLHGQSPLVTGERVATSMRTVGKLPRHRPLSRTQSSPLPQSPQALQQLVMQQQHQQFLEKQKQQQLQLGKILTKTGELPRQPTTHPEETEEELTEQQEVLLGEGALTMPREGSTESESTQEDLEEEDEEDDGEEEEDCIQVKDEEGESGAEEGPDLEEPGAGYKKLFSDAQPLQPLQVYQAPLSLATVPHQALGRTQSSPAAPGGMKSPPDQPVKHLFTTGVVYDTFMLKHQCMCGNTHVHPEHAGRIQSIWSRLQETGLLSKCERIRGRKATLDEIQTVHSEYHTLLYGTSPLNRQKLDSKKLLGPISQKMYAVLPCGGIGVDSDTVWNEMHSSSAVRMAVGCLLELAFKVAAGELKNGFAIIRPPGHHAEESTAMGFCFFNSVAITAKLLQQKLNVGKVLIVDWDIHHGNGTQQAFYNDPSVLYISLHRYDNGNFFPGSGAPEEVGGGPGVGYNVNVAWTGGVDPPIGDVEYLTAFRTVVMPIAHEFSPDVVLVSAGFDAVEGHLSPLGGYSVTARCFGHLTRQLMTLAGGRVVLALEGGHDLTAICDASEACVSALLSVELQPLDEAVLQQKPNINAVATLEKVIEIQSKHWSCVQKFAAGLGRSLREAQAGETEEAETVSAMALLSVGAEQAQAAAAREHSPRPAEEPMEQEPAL
Sequence of Histone deacetylase 3 (O15379 whole entry): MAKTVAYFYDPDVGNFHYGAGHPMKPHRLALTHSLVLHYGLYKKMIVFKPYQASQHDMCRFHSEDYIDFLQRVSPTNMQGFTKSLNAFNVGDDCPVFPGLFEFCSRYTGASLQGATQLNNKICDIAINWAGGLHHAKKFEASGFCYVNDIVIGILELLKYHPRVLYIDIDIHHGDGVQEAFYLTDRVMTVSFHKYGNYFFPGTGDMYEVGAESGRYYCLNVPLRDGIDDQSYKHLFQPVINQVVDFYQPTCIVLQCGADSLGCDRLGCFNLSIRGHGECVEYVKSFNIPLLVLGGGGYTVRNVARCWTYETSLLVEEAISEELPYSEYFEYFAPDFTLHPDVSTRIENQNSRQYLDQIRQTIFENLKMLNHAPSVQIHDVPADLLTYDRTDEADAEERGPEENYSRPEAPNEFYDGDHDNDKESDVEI

O=C(NO)c1ccc(CNC(=O)c2c(F)c(F)c(F)c(F)c2F)cc1
IC50 (MV4-11 [1]): 1.85 µM
IC50 [2]: > 50 µM
IC50 (Histone deacetylase 3): 0.215 µM
IC50 (Histone deacetylase 2): > 1 µM
IC50 (Histone deacetylase 5): > 1 µM
IC50 (Histone deacetylase 7): > 1 µM
IC50 [3]: > 1 µM
viability at 4 µM (MV4-11 [4]): 17.9%
Activity (MV4-11 [5]): 4.27%
viability at 0.5 µM (MV4-11 [6]): 47.3%
Activity (MV4-11 [7]): 41%
IC50 (HUVEC): 10.3 µM
Activity [8]: Non-Toxic
Stabilty [9]: 100%
remaining at 1 h [10]: 98%
Papp A→B at 2 h [11]: 1.33 ×10⁻⁶ cm/s
Papp B→A at 2 h [12]: 0.94 ×10⁻⁶ cm/s
efflux ratio at 2 h [13]: 0.71
half-life [14]: 15 min
Activity [15]: Non-Toxic
